Laboratory results: ChEMBL document CHEMBL4371099, “Bifunctional Duocarmycin Analogues as Inhibitors of Protein Tyrosine Kinases” (J Nat Prod, 2019)
pIC50: −log10 of the molar value. The source made the active and inactive calls. The rule behind the calls is not given here.

How the values were obtained:
[1] = biological target: T1, Vascular endothelial growth factor receptor 3 (Homo sapiens, UniProt P35916); experiment: Inhibition of recombinant human N-terminal GST/His6-tagged VEGFR3 (N799 to R1298 residues) expressed in sf9 cells using Poly(Glu,Tyr) 4:1 as substrate after 60 mins in presence of [gamma33P]-ATP by scintillation counting method
T1 sequence (P35916 whole entry, the tested form may be a part): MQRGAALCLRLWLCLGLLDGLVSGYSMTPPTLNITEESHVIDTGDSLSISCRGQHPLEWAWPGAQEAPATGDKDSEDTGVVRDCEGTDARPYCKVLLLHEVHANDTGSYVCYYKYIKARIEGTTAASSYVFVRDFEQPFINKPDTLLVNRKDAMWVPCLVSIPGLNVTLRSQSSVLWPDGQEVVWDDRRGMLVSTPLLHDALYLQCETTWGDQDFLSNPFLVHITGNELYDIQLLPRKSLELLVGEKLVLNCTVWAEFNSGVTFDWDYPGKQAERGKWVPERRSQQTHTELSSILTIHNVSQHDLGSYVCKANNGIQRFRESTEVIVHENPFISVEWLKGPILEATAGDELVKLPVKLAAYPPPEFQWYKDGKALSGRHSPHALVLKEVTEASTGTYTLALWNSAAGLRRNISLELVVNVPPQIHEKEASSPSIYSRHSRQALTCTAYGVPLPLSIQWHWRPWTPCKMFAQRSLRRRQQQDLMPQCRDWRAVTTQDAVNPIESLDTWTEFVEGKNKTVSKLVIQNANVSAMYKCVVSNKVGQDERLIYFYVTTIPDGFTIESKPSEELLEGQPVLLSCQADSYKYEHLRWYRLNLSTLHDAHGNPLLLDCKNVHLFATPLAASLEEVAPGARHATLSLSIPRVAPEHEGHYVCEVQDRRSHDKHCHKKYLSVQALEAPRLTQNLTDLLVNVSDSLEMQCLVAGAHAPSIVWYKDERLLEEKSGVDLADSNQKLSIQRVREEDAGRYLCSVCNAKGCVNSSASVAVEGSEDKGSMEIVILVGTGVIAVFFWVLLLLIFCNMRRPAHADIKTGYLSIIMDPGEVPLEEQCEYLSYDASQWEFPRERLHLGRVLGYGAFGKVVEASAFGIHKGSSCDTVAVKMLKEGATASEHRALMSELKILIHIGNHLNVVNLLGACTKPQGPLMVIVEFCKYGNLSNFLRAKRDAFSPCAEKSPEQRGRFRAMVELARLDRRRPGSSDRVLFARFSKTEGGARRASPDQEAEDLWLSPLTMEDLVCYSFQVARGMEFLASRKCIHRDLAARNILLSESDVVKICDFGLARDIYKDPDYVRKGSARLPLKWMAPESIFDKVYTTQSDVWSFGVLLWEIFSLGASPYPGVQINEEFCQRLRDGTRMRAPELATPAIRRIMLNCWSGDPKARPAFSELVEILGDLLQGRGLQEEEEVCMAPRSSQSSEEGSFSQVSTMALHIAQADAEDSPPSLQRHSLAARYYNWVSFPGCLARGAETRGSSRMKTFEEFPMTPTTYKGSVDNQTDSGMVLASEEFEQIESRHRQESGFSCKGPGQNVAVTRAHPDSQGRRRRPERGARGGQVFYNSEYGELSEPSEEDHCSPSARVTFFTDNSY
Summary of the method: (§1)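 Radiometric 33PanQinase assay using recombinant human kinases from Sf9 or E. coli, purified by affinity chromatography. ATP at the apparent Km, plus [γ-33P]-ATP. Compound tested at 1−10 000 nM, 1% DMSO. Incubated 60 min at 30 °C, stopped with 2% H3PO4, 33Pi incorporation counted by scintillation.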

[2] = Selectivity index, ratio of IC50 for human PBMC to IC50 for human A549 cells; assay type: toxicity; settings: PBMC versus A549 cells, read-out: Ratio IC50
Summary of the method: (§2)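 Selectivity index calculated as MTT IC50 in PBMC divided by MTT IC50 in the cancer line. Both values come from the 24 h MTT viability assay.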

[3] = Selectivity index, ratio of IC50 for human PBMC to IC50 for human CCRF-CEM cells; assay type: toxicity; settings: PBMC versus CCRF-CEM cells, read-out: Ratio IC50; summary of the method: as §2
[4] = biological target: T2, Vascular endothelial growth factor receptor 1 (Homo sapiens, UniProt P17948); experiment: Inhibition of recombinant human N-terminal GST-tagged VEGFR1 (K784 to I1338 residues) expressed in sf9 cells using Poly(Glu,Tyr) 4:1 as substrate after 60 mins in presence of [gamma33P]-ATP by scintillation counting method; summary of the method: as §1
T2 sequence (P17948 whole entry, the tested form may be a part): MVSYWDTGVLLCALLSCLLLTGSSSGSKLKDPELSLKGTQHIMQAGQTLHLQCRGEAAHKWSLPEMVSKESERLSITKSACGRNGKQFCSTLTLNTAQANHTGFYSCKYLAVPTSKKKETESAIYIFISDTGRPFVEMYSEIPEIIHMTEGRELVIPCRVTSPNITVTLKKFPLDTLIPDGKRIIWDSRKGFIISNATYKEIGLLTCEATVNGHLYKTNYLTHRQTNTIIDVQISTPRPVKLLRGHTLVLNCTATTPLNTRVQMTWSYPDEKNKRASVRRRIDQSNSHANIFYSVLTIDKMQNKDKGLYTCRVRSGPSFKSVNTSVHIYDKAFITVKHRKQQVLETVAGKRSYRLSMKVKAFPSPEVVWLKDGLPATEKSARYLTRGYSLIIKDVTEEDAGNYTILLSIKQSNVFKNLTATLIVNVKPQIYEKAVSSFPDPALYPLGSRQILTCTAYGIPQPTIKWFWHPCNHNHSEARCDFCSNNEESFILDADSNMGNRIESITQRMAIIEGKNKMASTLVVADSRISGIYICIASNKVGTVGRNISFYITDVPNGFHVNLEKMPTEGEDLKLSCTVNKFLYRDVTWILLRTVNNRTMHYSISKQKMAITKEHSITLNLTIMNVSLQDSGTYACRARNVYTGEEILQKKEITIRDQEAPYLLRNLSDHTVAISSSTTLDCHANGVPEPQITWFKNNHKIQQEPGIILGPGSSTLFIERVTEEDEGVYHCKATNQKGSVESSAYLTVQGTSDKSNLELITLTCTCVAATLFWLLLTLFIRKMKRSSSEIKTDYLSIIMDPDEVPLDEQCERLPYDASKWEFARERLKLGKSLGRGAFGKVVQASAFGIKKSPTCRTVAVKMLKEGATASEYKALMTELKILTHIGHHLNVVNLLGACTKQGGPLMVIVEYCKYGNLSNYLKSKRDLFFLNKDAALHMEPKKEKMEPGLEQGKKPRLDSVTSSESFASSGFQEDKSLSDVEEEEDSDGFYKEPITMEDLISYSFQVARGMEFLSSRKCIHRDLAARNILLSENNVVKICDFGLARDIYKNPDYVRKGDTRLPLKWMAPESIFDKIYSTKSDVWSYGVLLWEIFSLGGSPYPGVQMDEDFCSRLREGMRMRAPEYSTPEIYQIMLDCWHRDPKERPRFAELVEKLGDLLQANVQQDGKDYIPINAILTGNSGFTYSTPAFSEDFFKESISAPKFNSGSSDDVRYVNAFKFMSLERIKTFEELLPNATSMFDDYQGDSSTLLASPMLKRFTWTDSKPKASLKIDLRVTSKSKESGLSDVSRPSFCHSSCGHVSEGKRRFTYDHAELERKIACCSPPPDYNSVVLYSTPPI

[5] = biological target: T3, Vascular endothelial growth factor receptor 2 (Homo sapiens, UniProt P35968); experiment: Inhibition of recombinant human N-terminal GST-tagged VEGFR2 (D807 to V1356 residues) expressed in sf9 cells using Poly(Glu,Tyr) 4:1 as substrate after 60 mins in presence of [gamma33P]-ATP by scintillation counting method; summary of the method: as §1
[6] = biological target: T2, Vascular endothelial growth factor receptor 1; experiment: Inhibition of recombinant human N-terminal GST-tagged VEGFR1 (K784 to I1338 residues) expressed in sf9 cells assessed as equivalents of test compound required to show 50% inhibition using Poly(Glu,Tyr) 4:1 as substrate after 60 mins in presence of [gamma33P]-ATP by scintillation counting method; summary of the method: as §1
[7] = system: A549; experiment: Cytotoxicity against human A549 cells assessed as reduction in cell viability after 24 hrs by MTT assay; assay type: functional, cell-based; settings: A549, 24 h
Summary of the method: (§3)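 Cancer lines or PBMC from healthy human donors seeded in 96-well plates. Exposed to various compound concentrations for 24 h at 37 °C, 5% CO2. MTT solution (5 mg/mL) then added and incubated 2 h more. IC50 obtained by nonlinear regression. Mean ± SD of three independent experiments.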

[8] = biological target: T4, Mast/stem cell growth factor receptor Kit (Homo sapiens, UniProt P10721); experiment: Inhibition of recombinant human N-terminal GST/His6-tagged c-KIT (T544 to V976 residues) expressed in sf9 cells using Poly(Glu,Tyr) 4:1 as substrate after 60 mins in presence of [gamma33P]-ATP by scintillation counting method; summary of the method: as §1
T4 sequence (P10721 whole entry, the tested form may be a part): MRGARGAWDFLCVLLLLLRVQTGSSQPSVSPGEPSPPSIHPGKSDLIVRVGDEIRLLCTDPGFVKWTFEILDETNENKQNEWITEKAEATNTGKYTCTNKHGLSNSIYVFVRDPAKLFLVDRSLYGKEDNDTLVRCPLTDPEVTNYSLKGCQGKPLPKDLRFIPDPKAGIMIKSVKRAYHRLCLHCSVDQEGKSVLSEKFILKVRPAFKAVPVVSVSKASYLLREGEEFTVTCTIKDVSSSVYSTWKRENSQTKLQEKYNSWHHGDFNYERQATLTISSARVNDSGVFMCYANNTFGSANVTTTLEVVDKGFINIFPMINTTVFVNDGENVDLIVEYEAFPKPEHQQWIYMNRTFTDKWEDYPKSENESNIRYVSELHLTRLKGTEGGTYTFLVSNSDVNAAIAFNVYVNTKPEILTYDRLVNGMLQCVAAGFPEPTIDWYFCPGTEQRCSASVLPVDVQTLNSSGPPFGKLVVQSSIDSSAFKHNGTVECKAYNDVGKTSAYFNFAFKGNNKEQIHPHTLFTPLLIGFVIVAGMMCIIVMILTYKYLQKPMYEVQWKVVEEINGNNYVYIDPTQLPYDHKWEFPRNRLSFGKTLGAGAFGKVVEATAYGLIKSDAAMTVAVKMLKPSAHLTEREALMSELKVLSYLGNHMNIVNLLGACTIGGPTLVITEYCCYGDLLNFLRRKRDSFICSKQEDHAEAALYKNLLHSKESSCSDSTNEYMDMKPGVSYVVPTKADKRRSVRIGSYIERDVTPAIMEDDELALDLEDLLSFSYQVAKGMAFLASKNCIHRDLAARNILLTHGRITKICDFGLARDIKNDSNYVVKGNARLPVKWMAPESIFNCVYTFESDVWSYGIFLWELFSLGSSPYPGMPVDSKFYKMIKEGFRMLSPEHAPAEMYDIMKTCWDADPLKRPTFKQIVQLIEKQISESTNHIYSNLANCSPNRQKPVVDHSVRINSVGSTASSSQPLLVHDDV

[9] = system: Jurkat; experiment: Cytotoxicity against human Jurkat cells assessed as reduction in cell viability after 24 hrs by MTT assay; assay type: functional, cell-based; summary of the method: as §3
[10] = system: CCRF-CEM; experiment: Cytotoxicity against human CCRF-CEM cells assessed as reduction in cell viability after 24 hrs by MTT assay; assay type: functional, cell-based; summary of the method: as §3
[11] = Cytotoxicity against human PBMC assessed as cell viability at 80 uM after 24 hrs by MTT assay relative to control; assay type: cell-based; settings: read-out: Activity; summary of the method: as §3
[12] = system: MIA PaCa-2; experiment: Cytotoxicity against human MIAPaCa2 cells assessed as reduction in cell viability after 24 hrs by MTT assay; assay type: functional, cell-based; settings: MIA PaCa-2, 24 h; summary of the method: as §3
[13] = biological target: T3, Vascular endothelial growth factor receptor 2; experiment: Inhibition of recombinant human N-terminal GST-tagged VEGFR2 (D807 to V1356 residues) expressed in sf9 cells assessed as equivalents of test compound required to show 50% inhibition using Poly(Glu,Tyr) 4:1 as substrate after 60 mins in presence of [gamma33P]-ATP by scintillation counting method; summary of the method: as §1
[14] = system: MIA PaCa-2; experiment: Cell cycle arrest in human MIAPaCa2 cells at 1 to 1000 nM after 24 hrs by propidium iodide staining based FACS analysis; assay type: functional
Summary of the method: (§4)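 Cells (1 × 10^6) seeded, incubated overnight, then exposed 24 h at 37 °C and 5% CO2 to increasing concentrations of compound (100 nM axitinib as VEGFR-2 control). Fixed in cold 70% ethanol, stained with propidium iodide for 30 min. DNA content read by flow cytometry, 10,000 gated events per sample. Sub-G1 fraction taken as apoptosis. Three independent experiments.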

[15] = biological target: T5, Tyrosine-protein kinase ABL2 (Homo sapiens, UniProt P42684); experiment: Inhibition of recombinant human N-terminal GST/His6-tagged ABL2 (M1 to P650 residues) expressed in sf9 cells using Poly(Glu,Tyr) 4:1 as substrate after 60 mins in presence of [gamma33P]-ATP by scintillation counting method; summary of the method: as §1
T5 sequence (P42684 whole entry, the tested form may be a part): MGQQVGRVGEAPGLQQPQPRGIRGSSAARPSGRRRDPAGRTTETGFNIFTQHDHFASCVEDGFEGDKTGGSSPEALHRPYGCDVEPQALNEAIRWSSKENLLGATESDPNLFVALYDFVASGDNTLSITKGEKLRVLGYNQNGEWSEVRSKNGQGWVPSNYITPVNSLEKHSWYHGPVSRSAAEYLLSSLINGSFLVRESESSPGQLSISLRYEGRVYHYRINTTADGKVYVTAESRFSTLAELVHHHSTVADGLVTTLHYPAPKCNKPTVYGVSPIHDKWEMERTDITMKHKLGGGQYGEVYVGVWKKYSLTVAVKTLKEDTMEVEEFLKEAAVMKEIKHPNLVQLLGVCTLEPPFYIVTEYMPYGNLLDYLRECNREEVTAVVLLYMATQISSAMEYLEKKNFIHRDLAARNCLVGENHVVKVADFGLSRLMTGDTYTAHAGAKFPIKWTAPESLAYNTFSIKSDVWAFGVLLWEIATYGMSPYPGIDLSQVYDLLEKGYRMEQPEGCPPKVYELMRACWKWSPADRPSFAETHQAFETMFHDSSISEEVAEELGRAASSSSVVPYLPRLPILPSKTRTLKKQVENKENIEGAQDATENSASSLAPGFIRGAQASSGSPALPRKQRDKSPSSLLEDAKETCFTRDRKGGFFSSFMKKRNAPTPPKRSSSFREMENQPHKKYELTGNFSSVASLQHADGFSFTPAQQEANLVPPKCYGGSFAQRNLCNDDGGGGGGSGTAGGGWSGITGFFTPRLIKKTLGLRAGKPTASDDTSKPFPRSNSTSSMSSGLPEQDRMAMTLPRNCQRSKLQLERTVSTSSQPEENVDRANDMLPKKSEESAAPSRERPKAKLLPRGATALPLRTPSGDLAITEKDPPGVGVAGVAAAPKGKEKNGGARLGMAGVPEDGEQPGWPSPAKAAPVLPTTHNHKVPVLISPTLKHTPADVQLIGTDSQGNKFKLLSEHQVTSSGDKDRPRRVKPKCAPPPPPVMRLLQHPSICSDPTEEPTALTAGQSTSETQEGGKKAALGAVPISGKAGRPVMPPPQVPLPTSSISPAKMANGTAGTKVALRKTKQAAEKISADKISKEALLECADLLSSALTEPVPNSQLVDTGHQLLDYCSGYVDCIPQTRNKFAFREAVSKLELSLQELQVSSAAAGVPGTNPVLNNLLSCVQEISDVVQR

[16] = system: PBMC; experiment: Cytotoxicity against human PBMC assessed as reduction in cell viability after 24 hrs by MTT assay; assay type: cell-based; summary of the method: as §3
[17] = biological target: T5, Tyrosine-protein kinase ABL2; experiment: Inhibition of recombinant human N-terminal GST/His6-tagged ABL2 (M1 to P650 residues) expressed in sf9 cells assessed as equivalents of test compound required to show 50% inhibition using Poly(Glu,Tyr) 4:1 as substrate after 60 mins in presence of [gamma33P]-ATP by scintillation counting method; summary of the method: as §1
[18] = system: ADR5000 cell line; experiment: Cytotoxicity against human CEM/ADR5000 cells assessed as reduction in cell viability after 24 hrs by MTT assay; assay type: functional, cell-based; settings: ADR5000, 24 h; summary of the method: as §3
[19] = Selectivity index, ratio of IC50 for human PBMC to IC50 for human Jurkat cells; assay type: toxicity; settings: PBMC versus Jurkat cells, read-out: Ratio IC50; summary of the method: as §2
[20] = biological target: T4, Mast/stem cell growth factor receptor Kit; experiment: Inhibition of recombinant human N-terminal GST/His6-tagged c-KIT (T544 to V976 residues) expressed in sf9 cells assessed as equivalents of test compound required to show 50% inhibition using Poly(Glu,Tyr) 4:1 as substrate after 60 mins in presence of [gamma33P]-ATP by scintillation counting method; summary of the method: as §1
[21] = system: ADR5000 cell line; experiment: Cell cycle arrest in human CEM/ADR5000 cells at 100 nM after 24 hrs by propidium iodide staining based FACS analysis; assay type: functional
Summary of the method: (§5)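 Cells (1 × 10^6) seeded in 12-well plates and held overnight, then exposed to increasing concentrations of test compound or 100 nM axitinib (VEGFR-2 inhibition control) for 24 h at 37 °C, 5% CO2. Fixed in cold 70% ethanol, stained with propidium iodide for 30 min, DNA content read by flow cytometry on 10,000 gated events; three independent experiments, means ± SD.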

[22] = system: MIA PaCa-2; experiment: Cell cycle arrest in human MIAPaCa2 cells at 100 nM after 24 hrs by propidium iodide staining based FACS analysis; assay type: functional; summary of the method: as §5
[23] = system: CCRF-CEM; experiment: Cell cycle arrest in human CCRF-CEM cells at 100 nM after 24 hrs by propidium iodide staining based FACS analysis; assay type: functional; summary of the method: as §5
[24] = system: Jurkat; experiment: Cell cycle arrest in human Jurkat cells at 100 nM after 24 hrs by propidium iodide staining based FACS analysis; assay type: functional; summary of the method: as §5
[25] = system: A549; experiment: Cell cycle arrest in human A549 cells at 100 nM after 24 hrs by propidium iodide staining based FACS analysis; assay type: functional; summary of the method: as §5
[26] = Selectivity index, ratio of IC50 for human PBMC to IC50 for human CEM/ADR5000 cells; assay type: toxicity; settings: PBMC versus CEM/ADR5000 cells, read-out: Ratio IC50; summary of the method: as §2
[27] = system: CCRF-CEM; experiment: Cell cycle arrest in human CCRF-CEM cells assessed as accumulation at sub-G1 phase after 24 hrs by propidium iodide staining based FACS analysis; assay type: functional; summary of the method: as §4
[28] = biological target: T1, Vascular endothelial growth factor receptor 3; experiment: Inhibition of recombinant human N-terminal GST/His6-tagged VEGFR3 (N799 to R1298 residues) expressed in sf9 cells assessed as equivalents of test compound required to show 50% inhibition using Poly(Glu,Tyr) 4:1 as substrate after 60 mins in presence of [gamma33P]-ATP by scintillation counting method; summary of the method: as §1
[29] = system: ADR5000 cell line; experiment: Cell cycle arrest in human CEM/ADR5000 cells assessed as accumulation at sub-G1 phase after 24 hrs by propidium iodide staining based FACS analysis; assay type: functional; summary of the method: as §4
[30] = system: MIA PaCa-2; experiment: Cell cycle arrest in human MIAPaCa2 cells assessed as accumulation at sub-G1 phase after 24 hrs by propidium iodide staining based FACS analysis; assay type: functional; summary of the method: as §4
[31] = Selectivity index, ratio of IC50 for human PBMC to IC50 for human MIAPaCa2 cells; assay type: toxicity; settings: PBMC versus MIAPaCa2 cells, read-out: Ratio IC50; summary of the method: as §2
[32] = system: Jurkat; experiment: Cell cycle arrest in human Jurkat cells assessed as accumulation at sub-G1 phase after 24 hrs by propidium iodide staining based FACS analysis; assay type: functional; summary of the method: as §4
[33] = system: MIA PaCa-2; experiment: Cell cycle arrest in human MIAPaCa2 cells assessed as accumulation at S phase at 1 nM after 24 hrs by propidium iodide staining based FACS analysis; assay type: functional; summary of the method: as §4
[34] = system: A549; experiment: Cell cycle arrest in human A549 cells assessed as accumulation at sub-G1 phase after 24 hrs by propidium iodide staining based FACS analysis; assay type: functional; summary of the method: as §4

For `C[C@@H]1CN(C(=O)CCCC(=O)N2C[C@@H](C)c3c2cc(O)c2ccccc32)c2cc(O)c3ccccc3c21`, the pIC50 [1] was under 5.00, the selectivity ratio [2] was over 120 and the selectivity ratio [3] was over 439. For the same compound, the pIC50 [4] was 5.68, the pIC50 [5] was 6.48 and the Activity [6] was 511 equiv. It also gave a pIC50 [7] of 6.18, a pIC50 [8] of 5.08 and a pIC50 [9] of 6.18. For the same compound, the pIC50 [10] was 6.74, the viability at 24 h, 80 µM [11] was 80% and the pIC50 [12] was under 5.00. The Activity [13] was 143 equiv, the Activity [14] was “inactive” and the pIC50 [15] was 6.27. The pIC50 [16] was under 4.10, the Activity [17] was 360 equiv and the pIC50 [18] was under 5.00. It also gave a selectivity ratio [19] of over 121 and an Activity [20] of 643 equiv.

With `CNC(=O)c1ccccc1Sc1ccc2c(/C=C/c3ccccn3)n[nH]c2c1` the Activity [21] was “Active”, the Activity [22] was “Active” and the Activity [23] was “Active”. For the same compound, the Activity [24] was “Active” and the Activity [25] was “Active”.

For `O=C(CCCC(=O)N1C[C@@H](CCl)c2c1cc(O)c1ccccc21)N1C[C@@H](CCl)c2c1cc(O)c1ccccc21`, the selectivity ratio [26] was 290, the pIC50 [1] was 5.38 and the inhibition [1] was “Dose-dependent effect”. For the same compound, the selectivity ratio [2] was 741, the Activity [27] was “Dose-dependent effect” and the selectivity ratio [3] was 2220. For the same compound, the Activity [28] was 894 equiv, the pIC50 [4] was 5.89 and the inhibition [4] was “Dose-dependent effect”. The Activity [29] was “Dose-dependent effect”, the pIC50 [5] was 6.28 and the inhibition [5] was “Dose-dependent effect”. For the same compound, the Activity [30] was “Dose-dependent effect”, the Activity [6] was 283 equiv and the pIC50 [7] was 8.57. The pIC50 [8] was 5.52, the inhibition [8] was “Dose-dependent effect” and the pIC50 [9] was 8.85. For the same compound, the selectivity ratio [31] was 142, the pIC50 [10] was 9.05 and the pIC50 [12] was 7.85. The Activity [13] was 230 equiv, the pIC50 [15] was 6.16 and the inhibition [15] was “Dose-dependent effect”. The pIC50 [16] was 5.70, the Activity [32] was “Dose-dependent effect” and the Activity [17] was 457 equiv. It also gave a pIC50 [18] of 8.16, a selectivity ratio [19] of 1430 and an Activity [20] of 233 equiv. The Activity [33] was “Active” and the Activity [34] was “Dose-dependent effect”.
